The target in test [1] is T1, D(2) dopamine receptor (Homo sapiens, UniProt P14416). Put plainly: In vitro inhibitory constant against [3H]spiperone binding to human dopamine D2 receptor expressed in CHO cells. The test is classed as cell-based.
The target of test [2] is Sodium-dependent serotonin transporter (Mus musculus) (UniProt Q60857). Put plainly: Effective dose against potentiation of 5-HTP induced serotonin syndrome in mice upon oral administration (Serotonin reuptake inhibitory activity). The test is classed as functional, organism-based.
Test [3] deals with Sodium-dependent serotonin transporter (Rattus norvegicus, UniProt P31652). Nature of the test: In vitro inhibitory constant against [3H]paroxetine binding to rat frontal cortex membrane serotonin reuptake site. The test is classed as tissue-based. Put shortly: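 Rat frontal cortex membranes; serotonin reuptake sites labelled with [3H]paroxetine in competition binding. Ki (nM) calculated from at least three independent experiments.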

The target in test [4] is T1, D(2) dopamine receptor. Nature of the test: In vitro inhibitory constant against [3H]spiperone binding to human dopamine D2 receptor expressed in CHO cells; NA= not active. The test is classed as cell-based. Put shortly:
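Membrane preparation from CHO cells transfected with human D2L receptor; competition binding against [3H]spiperone.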

T1 sequence (P14416 whole entry): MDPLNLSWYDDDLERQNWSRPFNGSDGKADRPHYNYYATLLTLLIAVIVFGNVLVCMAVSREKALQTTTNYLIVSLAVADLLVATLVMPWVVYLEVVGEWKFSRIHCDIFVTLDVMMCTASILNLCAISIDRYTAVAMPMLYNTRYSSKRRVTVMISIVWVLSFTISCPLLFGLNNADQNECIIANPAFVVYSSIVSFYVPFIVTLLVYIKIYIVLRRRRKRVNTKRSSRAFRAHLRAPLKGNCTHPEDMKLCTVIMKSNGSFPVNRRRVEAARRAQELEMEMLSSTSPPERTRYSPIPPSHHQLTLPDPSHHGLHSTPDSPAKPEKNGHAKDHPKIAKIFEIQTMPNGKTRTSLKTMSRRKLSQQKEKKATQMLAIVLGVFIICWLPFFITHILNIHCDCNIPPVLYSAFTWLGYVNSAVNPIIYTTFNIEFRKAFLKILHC
Chain of Sodium-dependent serotonin transporter (P31652 whole entry): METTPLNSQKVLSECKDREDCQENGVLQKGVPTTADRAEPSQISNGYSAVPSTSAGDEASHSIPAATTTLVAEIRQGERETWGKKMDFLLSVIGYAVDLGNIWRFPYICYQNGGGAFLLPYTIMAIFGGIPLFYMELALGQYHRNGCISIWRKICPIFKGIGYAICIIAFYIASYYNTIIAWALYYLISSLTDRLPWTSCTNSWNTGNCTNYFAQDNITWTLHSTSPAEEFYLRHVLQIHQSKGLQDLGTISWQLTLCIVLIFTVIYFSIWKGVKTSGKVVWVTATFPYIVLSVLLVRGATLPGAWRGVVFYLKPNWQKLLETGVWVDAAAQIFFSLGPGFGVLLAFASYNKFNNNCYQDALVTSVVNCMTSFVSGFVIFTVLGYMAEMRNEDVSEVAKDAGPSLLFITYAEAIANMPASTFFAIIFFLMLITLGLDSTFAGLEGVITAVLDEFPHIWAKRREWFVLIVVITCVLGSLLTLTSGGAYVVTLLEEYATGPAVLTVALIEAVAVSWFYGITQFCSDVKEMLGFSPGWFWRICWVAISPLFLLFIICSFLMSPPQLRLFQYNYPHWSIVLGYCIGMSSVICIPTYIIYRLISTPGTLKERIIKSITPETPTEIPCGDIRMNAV
Chain of Sodium-dependent serotonin transporter (Mus musculus) (Q60857 whole entry): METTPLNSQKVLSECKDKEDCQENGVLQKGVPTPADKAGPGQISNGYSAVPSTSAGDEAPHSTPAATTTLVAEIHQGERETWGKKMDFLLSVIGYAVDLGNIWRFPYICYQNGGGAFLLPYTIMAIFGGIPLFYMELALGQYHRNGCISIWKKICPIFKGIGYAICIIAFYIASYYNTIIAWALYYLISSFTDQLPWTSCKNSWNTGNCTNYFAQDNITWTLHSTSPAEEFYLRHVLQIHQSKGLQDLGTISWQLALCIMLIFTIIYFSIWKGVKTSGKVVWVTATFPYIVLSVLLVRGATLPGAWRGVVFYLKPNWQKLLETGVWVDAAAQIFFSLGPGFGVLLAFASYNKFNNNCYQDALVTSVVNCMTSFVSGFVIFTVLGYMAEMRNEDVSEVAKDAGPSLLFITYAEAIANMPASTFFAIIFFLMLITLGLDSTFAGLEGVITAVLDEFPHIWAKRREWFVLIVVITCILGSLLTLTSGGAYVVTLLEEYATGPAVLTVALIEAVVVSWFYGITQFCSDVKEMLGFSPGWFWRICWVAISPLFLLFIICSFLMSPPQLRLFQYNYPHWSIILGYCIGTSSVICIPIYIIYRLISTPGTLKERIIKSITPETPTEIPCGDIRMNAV

`Fc1cccc2[nH]cc(CCCN3CCN(c4cccc5c4OCCO5)CC3)c12` registered a Ki in test [1] of 8.1 nM. For the same compound, the ED50 in test [2] is 32 mg/kg.

On to `c1cc2c(c(N3CCN(CCc4c[nH]c5ccccc45)CC3)c1)OCCO2`, for which the Ki in test [1] was 45 nM; in test [3], 12 nM.

With `CC1(C)Oc2c(cccc2N2CCN(CCCc3c[nH]c4ccccc34)CC2)NC1=O`, the Ki in test [1] was 7.4 nM; in test [3] it was 2.8 nM. In addition, the ED50 in test [2] worked out at 7.3 mg/kg.

For `CC1Oc2c(cccc2N2CCN(CCCc3c[nH]c4ccccc34)CC2)NC1=O` (stereo unspecified), the Ki in test [1] came out at 4.5 nM; in test [3], 0.4 nM. The ED50 in test [2] came to 3 mg/kg.

Consider `Clc1cccc2c(CCCN3CCN(c4cccc5c4OCCO5)CC3)c[nH]c12`, for which the Ki in test [1] was found to be 15.5 nM.

Regarding `Clc1cccc2[nH]cc(CCCN3CCN(c4cccc5c4OCCO5)CC3)c12`, in test [1], the affinity corresponds to a Ki of 24 nM.

In the case of `C[C@H]1Oc2c(cccc2N2CCN(CCCc3c[nH]c4c(F)cccc34)CC2)NC1=O`, the Ki in test [1] came to 5.3 nM; in test [3] it was 2.4 nM. Moreover, the ED50 in test [2] was 30 mg/kg.

In test [1], `Fc1ccc2[nH]cc(CCCN3CCN(c4cccc5c4OCCO5)CC3)c2c1` showed a Ki of 19 nM. Also, the ED50 in test [2] is 2 mg/kg.

Consider `O=C1CCc2c(cccc2N2CCN(CCCc3c[nH]c4ccccc34)CC2)N1`, for which the Ki in test [1] amounted to 11.4 nM; in test [3], 1.5 nM. The ED50 in test [2] stood at 9 mg/kg.

On to `Fc1cccc2c(CCCN3CCN(c4cccc5c4OCCO5)CC3)c[nH]c12`, for which, in test [1], the Ki amounted to 10.6 nM. Further, in test [2], the ED50 is 28.4 mg/kg.

As to `c1cc2c(c(N3CCN(CCCCCc4c[nH]c5ccccc45)CC3)c1)OCCO2`, the Ki in test [1] stood at 9.1 nM.

Take `c1cc2c(c(N3CCN(CCCc4c[nH]c5ccccc45)CC3)c1)CCCN2`: the values for the Ki in test [1] and in test [3] were 11.3 nM and 1.1 nM, respectively. The ED50 in test [2] was found to be 15 mg/kg.

Turning to `C[C@H]1Oc2c(cccc2N2CCN(CCCc3c[nH]c4ccc(F)cc34)CC2)NC1=O`, the results for the inhibition constant Ki in test [1] and in test [3] were 6.9 nM and 0.2 nM, respectively. Also, in test [2], the median effective dose (ED50) was determined as 0.15 mg/kg.

As for `Clc1ccc2[nH]cc(CCCN3CCN(c4cccc5c4OCCO5)CC3)c2c1`, the Ki in test [1] stood at 31.6 nM; in test [3], 0.5 nM.

As for `Cc1cccc2c(CCCN3CCN(c4cccc5c4OCCO5)CC3)c[nH]c12`, in test [1], affinity was put at a Ki of 15.9 nM.

On to `c1cc2c(c(N3CCN(CCCCc4c[nH]c5ccccc45)CC3)c1)OCCO2`, for which the Ki in test [1] was determined as 5.1 nM; in test [3], 60 nM. In addition, the ED50 in test [2] is > 30 mg/kg.

In the case of `C[C@@H]1Oc2c(cccc2N2CCN(CCCc3c[nH]c4c(F)cccc34)CC2)NC1=O`, the figures for the inhibition constant (Ki) in test [1] and in test [3] were 1 nM and 3 nM, respectively. For the same compound, the ED50 in test [2] worked out at 10 mg/kg.

Turning to `C[C@H]1Oc2c(cccc2N2CCN(CCCc3c[nH]c4ccccc34)CC2)NC1=O`, the Ki in test [1] amounted to 8.7 nM; in test [3] it was 0.5 nM. The ED50 in test [2] was found to be 3 mg/kg.

With `c1ccc2c(CCC3CCNCC3)c[nH]c2c1` [INDALPINE], the inhibition constant Ki result in test [4] is given as “Not Active”.

In turn, `COc1ccc2[nH]cc(CCCN3CCN(c4cccc5c4OCCO5)CC3)c2c1` yielded a Ki in test [1] of 15 nM.

As to `CC1Oc2c(N3CCN(CCCc4c[nH]c5ccccc45)CC3)cccc2N(C)C1=O` (stereo unspecified), the Ki was found to be 35.7 nM in test [1] and 1.4 nM in test [3]. Also, in test [2], the ED50 was 5.6 mg/kg.

Compound `Cc1ccc2[nH]cc(CCCN3CCN(c4cccc5c4OCCO5)CC3)c2c1` returned a Ki in test [3] of 0.4 nM.

For the compound `c1cc2c(c(N3CCN(CCCc4c[nH]c5ccccc45)CC3)c1)OCCO2`, affinity in test [1] was put at a Ki of 21 nM. For the same compound, in test [2], the ED50 worked out at 22 mg/kg.

As to `C[C@@H]1Oc2c(cccc2N2CCN(CCCc3c[nH]c4ccc(F)cc34)CC2)NC1=O`, the values for the inhibitory constant (Ki) in test [1] and in test [3] were 4.7 nM and 0.7 nM, respectively. In addition, the ED50 in test [2] was determined as 0.7 mg/kg.

`Fc1ccc2c(CCCN3CCN(c4cccc5c4OCCO5)CC3)c[nH]c2c1`: in test [2], the ED50 turned out to be 30 mg/kg.

With `CC1CNc2cccc(N3CCN(CCCc4c[nH]c5ccccc45)CC3)c2C1` (stereo unspecified), the Ki in test [1] stood at 15 nM; in test [3], 2.7 nM. Moreover, in test [2], the ED50 was > 100 mg/kg.

Turning to `c1cc2c(c(N3CCN(CCCc4c[nH]c5ccccc45)CC3)c1)CCCO2`, the inhibitory constant (Ki) in test [1] was 20.3 nM. Also, in test [2], the ED50 was determined as 100 mg/kg.

Take `Clc1ccc2c(CCCN3CCN(c4cccc5c4OCCO5)CC3)c[nH]c2c1`: the Ki in test [1] is 2.1 nM. Also, the ED50 in test [2] came to 86 mg/kg.

With `c1cc2c(c(N3CCN(CCCc4c[nH]c5ccccc45)CC3)c1)OCCN2`, the Ki in test [1] amounted to 17.9 nM; in test [3] it was 1.5 nM. In addition, in test [2], the ED50 came to 100 mg/kg.

Regarding `CN1CCCc2c1cccc2N1CCN(CCCc2c[nH]c3ccccc23)CC1`, the results for the Ki in test [1] and in test [3] were 90 nM and 7.4 nM, respectively.

For the compound `C[C@@H]1Oc2c(cccc2N2CCN(CCCc3c[nH]c4ccccc34)CC2)NC1=O`, the Ki in test [1] and in test [3] was 1 nM throughout. For the same compound, the ED50 in test [2] is > 10 mg/kg.

With `O=C1COc2c(cccc2N2CCN(CCCc3c[nH]c4ccccc34)CC2)N1`, the Ki was found to be 4.3 nM in test [1] and 0.6 nM in test [3]. For the same compound, in test [2], the ED50 was determined as 30 mg/kg.

A word on the Ki: it is a dissociation constant, usually derived from enzyme kinetics or from competition with a known ligand. As usually defined, the ED50 is the dose at which the effect has come halfway, by size or by number of responders.
